Results from article PMC7675178 (Journal of medicinal chemistry, 2019).
Residues, ends and D or L forms follow the SMILES beside them. *: point of attachment. Cbz = O=C(OCc1ccccc1)*; Boc = CC(C)(C)OC(=O)*; OBn = c1ccc(CO*)cc1; OtBu = CC(C)(C)O*

Key:
H727 cells = experiment: Cell viability assay; type: cell-based
primary MM cells = experiment: Cell viability of primary MM cells; type: cell-based, human; conditions: 48 h; for Cytotoxic effects in primary MM samples, Btz-resistant versus PI-naïve: 10 μM, nine samples, Figure 5B,C
How it was run: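 Bone-marrow aspirates from patients; CD138+ plasma cells isolated by positive bead selection, purity checked by flow cytometry. Donors were six Btz/Cfz-naïve and eight relapsed on Btz. Plated 20 000 cells/well in IMDM with 10% FBS. Exposed to test compound (50 nM or 10 μM) for 48 h. Percentage viable cells measured by CellTiter-Glo luminescence.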

[1] = system: Cfz-resistant RPMI8226 cells; experiment: Cell viability assay; type: cell-based, human
How it was run: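 Resistant RPMI8226 subline derived by stepwise Cfz exposure up to 80 nM over ~6 months, kept in 80 nM, then grown Cfz-free ~1 week before assay. Parental and resistant cells in RPMI1640/10% FBS, plated 10 000/well; compounds added 24 h after plating. MTS read after 72 h. IC50 by nonlinear regression; triplicates, or three independent experiments for the reference.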

[2] = in vivo; cited from earlier work
[3] = target: β1i/LMP2 of human 20S immunoproteasome (Homo sapiens, UniProt P28065); experiment: Enzyme kinetics assay, β1i/LMP2 activity of purified human 20S immunoproteasome; type: biochemical; conditions: 20S purified immunoproteasome, Figure 7
How it was run: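 Purified human 20S immunoproteasome in pH 8.0 Tris-HCl buffer (0.5 mM EDTA, 0.035% SDS), incubated 1 h with graded inhibitor concentrations. LMP2 activity measured with Ac-PAL-AMC (100 μM final) by AMC fluorescence (360/460 nm) every minute for 1 h. Linear-regression initial rates normalized to vehicle control; IC50 by nonlinear fit.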

[4] = system: proteasome chymotrypsin-like (CT-L, β5/β5i) activity; type: biochemical, human; conditions: RPMI8226 cell lysate, Figure 7
How it was run: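 RPMI 8226 lysate in 20 mM Tris-HCl, 0.5 mM EDTA, 0.035% SDS, pH 8.0, preincubated 1 h with a range of inhibitor concentrations. Suc-LLVY-AMC added at 100 μM final. AMC fluorescence (ex 360/em 460 nm) read each minute for 1 h. Initial slopes normalized to vehicle wells; IC50 from nonlinear regression.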

[5] = In vitro metabolic stability in rat liver homogenates; type: in vitro ADME; conditions: 1 μM, 5, 10 and 20 min, 37 °C, Figure 8B
How it was run: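 Livers from 8-week-old male Sprague-Dawley rats, PBS-washed and homogenized in five-fold volume PBS (pH 7.4) per gram. Homogenate prewarmed to 37 °C, spiked to 1 μM final, n = 3. Samples taken at 0, 5, 10 and 20 min, quenched in four-fold ice-cold acetonitrile with 0.5 μM chlorpropamide internal standard. Remaining drug quantified by LC-MS/MS (positive-ion SRM).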

β1i subunit = conditions: cited from earlier work
β5 subunit = conditions: cited from earlier work
[6] = 72-h IC50 values, H727 versus H23, Figure 3B

Structure (SMILES): CC(C)C[C@H](NC(=O)[C@H](Cc1ccccc1)NC(=O)c1cnccn1)B(O)O [Btz, bortezomib]
- Cytotoxicity in H727 cells compared with H23 cells (H727 cells; human, 72 h): comparable cytotoxicity in H727 and H23 cells

Structure (SMILES): CC(C)C[C@H](NC(=O)[C@H](CCc1ccccc1)NC(=O)CN1CCOCC1)C(=O)N[C@@H](Cc1ccccc1)C(=O)N[C@@H](CC(C)C)C(=O)[C@@]1(C)CO1 [Cfz, carfilzomib]
- Sensitivity of primary MM samples, Btz-relapsed versus PI-naïve patients (primary MM cells; 50 nM, 14 donors, Figure 5A): tended to be less responsive to Cfz
- Increase in IC50 values in Cfz-resistant RPMI8226 cells ([1]; versus parental RPMI8226, 72 h MTS, Figure 4A): greater than 35 fold
- Plasma half-lives [2]: less than 1 h

Structure (SMILES): CCCCCCC(=O)N[C@@H](C)C(=O)N[C@@H](CC(C)C)C(=O)[C@@]1(CO)CO1 [Compound 5, N-((S)-1-((S)-1-((R)-2-(Hydroxymethyl)oxiran-2-yl)-4-methyl-1-oxopentan-2-ylamino)-1-oxopropan-2-yl)heptanamide]
- Cytotoxic activity in cancer cell lines relative to UK101 (H727 cells; H23, H727 and Cfz-resistant RPMI8226 cells, MTS, Figure 6B): considerably improved the cytotoxic activity

Structure (SMILES): CC(C)C[C@H](NC(=O)[C@H](CCc1ccccc1)NC(=O)CN1CCOCC1)C(=O)N[C@@H](Cc1ccccc1)C(=O)N[C@@H](CC(C)C)C(=O)[C@@]1(CO)CO1 [Compound 9, (S)-N-((S)-1-((S)-1-((R)-2-(Hydroxymethyl)oxiran-2-yl)-4-methyl-1-oxopentan-2-ylamino)-1-oxo-3-phenylpropan-2-yl)-4-methyl-2-((S)-2-(2-morpholinoacetamido)-4-phenylbutanamido)-pentanamide]
- IC50 against β1i activity compared with Cfz [3]: IC50 values similar to that of Cfz
- Improvement in potency as compared to Cfz ([1]; Cfz-resistant RPMI8226 cells, Figure 7): almost three-fold improvement in potency
- IC50 against CT-L (β5/β5i) activity compared with Cfz [4]: IC50 values similar to that of Cfz
- Metabolic stability compared with Cfz [5]: more stable than Cfz

Structure (SMILES): CC(C)C[C@H](NC(=O)[C@H](CCc1ccccc1)NC(=O)CN1CCOCC1)C(=O)N[C@@H](Cc1ccccc1)C(=O)N[C@@H](CC(C)C)C(=O)[C@@]1(COS(C)(=O)=O)CO1 [Compound 12, ((S)-2-((4S,7S,10S,13S)-10-Benzyl-7-isobutyl-15-methyl-1-morpholino-2,5,8, 11-tetraoxo-4-phenethyl-3,6,9, 12-tetraazahexadecanecarbonyl)oxiran-2-yl)methylmethane-sulfonate]
- IC50 against β1i activity compared with Cfz [3]: IC50 values similar to that of Cfz
- Potency against H727 cells compared with Cfz (H727 cells; Cfz-resistant H727 cells, Figure 7): less potent than Cfz
- IC50 against CT-L (β5/β5i) activity compared with Cfz [4]: IC50 values similar to that of Cfz

Structure (SMILES): CC(C)C[C@@H](C=O)NC(=O)[C@H](CC(C)C)NC(=O)[C@H](CC(C)C)NC(=O)OCc1ccccc1 [MG-132] (Cbz-Leu-Leu-Leu-aldehyde)
- Cytotoxicity in H727 cells compared with H23 cells (H727 cells; [6]): comparable cytotoxicity in H727 and H23 cells

Structure (SMILES): CCCCCCC(=O)N[C@@H](C)C(=O)N[C@@H](CC(C)C)C(=O)[C@@]1(CO[Si](C)(C)C(C)(C)C)CO1 [UK101]
- Cytotoxic effects in primary MM samples, Btz-resistant versus PI-naïve (primary MM cells): similar
- Inhibition of β1i subunit, concentration range (β1i subunit): nanomolar concentration ranges
- Inhibition of β5 subunit (CT-L activity), concentration range (β5 subunit): micromolar concentration ranges

Structure (SMILES): CCCCCCC(=O)N[C@@H](CO)C(=O)N[C@@H](CC(C)C)C(=O)[C@@]1(COCOCCOC)CO1 [UK102]
- Cytotoxic effects in primary MM samples, Btz-resistant versus PI-naïve (primary MM cells): similar

Structure (SMILES): CC(=O)N[C@@H](CSC(=O)[C@]1([C@@H](O)C(C)C)NC(=O)[C@H](C)[C@@H]1O)C(=O)O [lactacystin]
- Cytotoxicity in H727 cells compared with H23 cells (H727 cells; [6]): not as effective in H727 cells as in H23 cells

Structure (SMILES): CC(C)(C)OC(=O)N[C@@H](CC(=O)OCc1ccccc1)C(=O)N[C@@H](CCCCNC(=O)OCc1ccccc1)C(=O)OC(C)(C)C [reversin 121] (Boc-Asp(OBn)-Lys(Cbz)-OtBu)
- Restoration of Cfz sensitivity by P-gp inhibitor ([1]; Cfz-resistant RPMI8226, Supporting Information S2): almost completely restored Cfz sensitivity
